Screening data deposited in PubChem BioAssay by Broad Institute.
The entries come from a sample that favours hits as a whole.
IDH1 R132H inh – blocks human IDH1 R132H reductase activity; O75874; diaphorase/resazurin fluorescence, 60 min; inhibition, % at 10 µM; 70,000 compounds, 0.18% hits; AID 624101; in the data active means inhibition above about 34%; inconclusive means no clear call, values can overlap the other calls; inactive means below about 11%;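 further: 0% = DMSO and 100% = no enzyme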
Target sequence (O75874 whole entry R132H): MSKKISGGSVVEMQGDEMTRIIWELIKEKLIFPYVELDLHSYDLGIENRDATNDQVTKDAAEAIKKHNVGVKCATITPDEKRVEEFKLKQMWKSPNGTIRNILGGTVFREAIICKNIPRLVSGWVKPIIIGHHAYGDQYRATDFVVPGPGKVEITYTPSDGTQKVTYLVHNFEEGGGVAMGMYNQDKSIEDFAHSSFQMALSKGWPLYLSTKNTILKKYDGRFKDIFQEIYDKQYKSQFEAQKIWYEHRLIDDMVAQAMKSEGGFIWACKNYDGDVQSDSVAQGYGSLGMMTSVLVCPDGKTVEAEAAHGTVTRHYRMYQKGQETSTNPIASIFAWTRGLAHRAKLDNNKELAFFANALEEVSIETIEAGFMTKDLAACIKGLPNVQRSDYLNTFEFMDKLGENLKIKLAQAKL
T cruzi growth-1 – T. cruzi proliferation inhibition; AID 624255; T. cruzi beta-gal in NIH3T3, GalScreen luminescence, 90 h; inhibition, % at 8.34 µM; 77,000 compounds, 5.9% hits;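 active means mean inhibition above about 93%, with at least 55% of replicates each passing it, limit read from the data, passing the limit was not always enough; inconclusive means only one of those two conditions holds; inactive means neither condition holds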
GASC1 inh – blocks human GASC-1 (KDM4C) demethylase activity; 96,000 compounds, 0.15% hits; GST-KDM4C 2-372, H3K9me3 peptide, LANCE TR-FRET; Q9H3R0; AID 720574; inhibition, % at 12.5 µM;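 active means mean replicate inhibition above about 25%, with at least 55% of replicates also reaching it, limit read from the data, passing the limit was not always enough; inconclusive means only one of those two conditions met; inactive means neither condition met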
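Test system: N-terminal GST-fused human GASC-1 (KDM4C) fragment, residues 2-372; quantity: GASC-1 enzyme at 10 nM final in reaction; dosing: single dose; schedule: 30 min demethylation and 1 h detection at room temperature; signal: LANCE TR-FRET, excitation 340 nm, emissions 618 and 671 nm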
T cruzi growth-2 – inhibitors of T. cruzi proliferation. T. cruzi beta-gal in NIH3T3, GalScreen luminescence, 90 h. shares compounds with T cruzi growth-1. inhibition, % at 8.35 µM. 5,600 compounds, 72% hits;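 active means mean replicate inhibition above about 95% and at least 55% of replicates individually reaching it, limit read from the data; inconclusive means only one of the two criteria is met; inactive means neither criterion is met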
T cruzi growth-3 – inhibitors of T. cruzi proliferation; shares compounds with T cruzi growth-1; T. cruzi beta-gal in NIH3T3, GalScreen luminescence, 90 h; inhibition, % at 2.09 µM; 5,600 compounds, 21% hits;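 active means mean inhibition above about 95%, with at least 55% of replicates also reaching it, limit read from the data; inconclusive means meets just one of the two conditions; inactive means meets neither condition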;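 further: plate controls were neutral control median for no effect and positive control median for full effect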
NIH3T3 tox – cytotoxicity in mouse NIH/3T3 fibroblasts. NIH/3T3 viability, CellTiter-Glo ATP luminescence, 90 h. 5,600 compounds, 14% hits. shares compounds with T cruzi growth-1. cytotoxicity (signal decrease), % at 8.35 µM;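 active means mean signal decrease across replicates above about 35% based on untreated-well scatter, with enough replicates individually passing, limit read from the data; inconclusive means no rule stated though some were filed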;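 further: 0% = median of neutral control wells and 100% = median of positive control wells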
NIH3T3 tox 2 – cytotoxicity in mouse NIH/3T3 fibroblasts | inhibition, % at 24.9 µM | NIH/3T3 viability, CellTiter-Glo ATP luminescence, 90 h | AID 651744 | 5,600 compounds, 56% hits | shares compounds with T cruzi growth-1;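 active means mean loss of cell viability signal at or above a set limit, and enough replicates individually reaching it; inconclusive means meets only the mean limit or only the replicate share; inactive means meets neither condition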;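 further: 0% = median of neutral control wells and 100% = median of positive control wells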
Active calls of the source: *; ? = inconclusive; · = no result given; + = active, no number.

SMILES	IDH1 R132H inh	T cruzi growth-1	GASC1 inh	T cruzi growth-2	T cruzi growth-3	NIH3T3 tox	NIH3T3 tox 2
COC(=O)C[C@@H]1CC[C@@H]2NC[C@H](O)COC[C@H]2O1	·	50.0	1.6	·	·	·	·
CC=Cc1ccc2n(c1=O)C[C@H]1[C@H](CO)[C@@H](C(=O)OC)[C@@H]2N1S(=O)(=O)c1cccc(C)c1 (mixture of isomers)	·	106.9*	-2.7	102.1*	2.7	-0.4	3.0
O=C(Cc1ccncc1)N1CCCCN2[C@H](CO)[C@@H](c3ccc(-c4ccncc4)cc3)[C@H]2C1	·	116.2*	-0.5	-13.0	-10.8	7.5	4.6
Cc1ccccc1OCCCn1cc(C(=O)C(C)(C)C)c2ccccc21	-0.5	·	·	·	·	·	·
C[C@]12C=CC(=O)C=C1CCC1C2CC[C@]2(C)C(=O)CCC12 (stereo partly drawn)	-0.6	·	·	·	·	·	·
COC(=O)[C@H]1[C@H](CO)[C@H]2Cn3c(ccc(C4=CCCCC4)c3=O)[C@@H]1N2Cc1ccccn1	·	100.8*	4.0	-19.9	-4.3	-4.1	3.8
CC(C)c1cc2c(cc1O)[C@@]1(C)C[C@@H](O)CC(C)(C)C1CC2 (stereo partly drawn)	-0.1	·	·	·	·	·	·
N#Cc1ccc(-c2ccc([C@H]3[C@@H](CO)N4CCCCN(C(=O)Cc5ccccc5)C[C@@H]34)cc2)cc1	·	80.9	-3.4	·	·	·	·
COc1ccc(C(=O)O[C@H]2CC[C@@]3(C)[C@@H]4CC[C@H]5[C@]6(O)C[C@H](O)[C@@]7(O)[C@@H](CN8C[C@@H](C)CC[C@H]8[C@@]7(C)O)[C@]6(O)C[C@@]53O[C@]24O)cc1OC	-0.5	·	·	·	·	·	·
CC1CCC/C=C/C2CC(O)CC2C(O)/C=C\C(=O)O1 (stereo not drawn)	1.0	·	·	·	·	·	·
COc1ccc2c(c1OC)C(=O)O[C@@H]2[C@@H]1c2cc3c(cc2CCN1C)OCO3	2.0	·	·	·	·	·	·
N#Cc1cccc(-c2ccc([C@@H]3[C@H](CO)N4CCCCN(C(=O)Cc5ccccc5)C[C@@H]34)cc2)c1	·	99.5*	-0.7	104.0*	40.1	-0.7	57.4*
COc1ccc(C#Cc2ccc([C@@H]3[C@H](CO)N4CCCCN(C(=O)Cc5ccccc5)C[C@@H]34)cc2)cc1	·	112.1*	-1.3	100.8*	105.3*	22.4	106.4*
COC(=O)[C@@H]1[C@@H](CO)[C@@H]2Cn3c(ccc(-c4ccncc4)c3=O)[C@H]1N2CCc1ccccc1	·	8.5	-1.5	·	·	·	·
COC(=O)[C@@H]1[C@@H](CO)[C@@H]2Cn3c(ccc(C4=CCCCC4)c3=O)[C@H]1N2Cc1ccccn1	·	94.6	0.5	·	·	·	·
N#Cc1cccc(-c2ccc([C@H]3[C@@H](CO)N4CCCCN(C(=O)Cc5ccncc5)C[C@@H]34)cc2)c1	·	101.6*	-2.2	77.6	-14.8	-17.4	4.0
COc1ccc(C#Cc2ccc([C@H]3[C@@H](CO)N4CCCCN(C(=O)Cc5ccccc5)C[C@@H]34)cc2)cc1	·	87.3	-2.2	·	·	·	·
COc1ccc(C#Cc2ccc([C@@H]3[C@H]4CN(C(=O)Cc5ccccc5)CCCCN4[C@H]3CO)cc2)cc1	·	98.7*	-0.9	93.4	103.3*	2.6	105.4*
COc1ccc(-c2ccc([C@@H]3[C@H]4CN(C(=O)Cc5ccncc5)CCCCN4[C@H]3CO)cc2)cc1	·	84.3	-1.1	·	·	·	·
COc1ccc(C#Cc2ccc([C@@H]3[C@@H](CO)N4CCCCN(C(=O)Cc5ccccc5)C[C@H]34)cc2)cc1	·	76.1	-3.3	·	·	·	·
N#Cc1cccc(-c2ccc([C@H]3[C@@H](CO)N4CCCCN(C(=O)Cc5ccccc5)C[C@@H]34)cc2)c1	·	109.6*	0.1	103.1*	76.8	-5.1	0.2
CCN1CC2(COC)CCC(O)C34C5CC6C(OC)CC(O)(C5C6O)C(C(OC)C23)C14 (stereo not drawn)	0.0	·	·	·	·	·	·
COC(=O)[C@H]1[C@H](CO)[C@H]2Cn3c(ccc(-c4ccccc4)c3=O)[C@@H]1N2CC1CCCC1	·	·	-0.6	·	·	·	·
Cc1cc(SCc2sc(-c3ccc(C(F)(F)F)c(F)c3)nc2C)ccc1OCC(=O)O	-9.6	·	·	·	·	·	·
CO[C@H]1C[C@H](OC2CCC3(C)C4CCC5(C)C(C6=CC(=O)OC6)CC(OC(C)=O)C5(O)C4CC[C@H]3C2)O[C@@H](C)[C@@H]1O (stereo partly drawn)	0.5	·	·	·	·	·	·
SMILES	IDH1 R132H inh	T cruzi growth-1	GASC1 inh	T cruzi growth-2	T cruzi growth-3	NIH3T3 tox	NIH3T3 tox 2
O=C(Cc1ccccn1)N1CCCCN2[C@@H](CO)[C@@H](c3ccc(-c4ccccc4)cc3)[C@@H]2C1	·	113.3*	0.8	?	68.4	-9.2	14.7
N#Cc1cccc(-c2ccc([C@H]3[C@@H](CO)N4CCCCN(C(=O)Cc5ccccc5)C[C@H]34)cc2)c1	·	108.6*	-0.6	111.0*	80.7	18.9	55.7*
O=C(Cc1ccccc1)N1CCCCN2[C@H](CO)[C@@H](c3ccc(-c4ccccc4)cc3)[C@H]2C1	·	99.9*	-1.4	?	35.9	11.3	105.2*
CC=Cc1ccc2n(c1=O)C[C@@H]1[C@@H](CO)[C@H](C(=O)OC)[C@H]2N1CC1CC1 (mixture of isomers)	·	3.7	2.5	·	·	·	·
O=C(Cc1ccccc1)N1CCCCN2[C@H](C1)[C@H](c1ccc(-c3ccccc3)cc1)[C@@H]2CO	·	40.5	-1.1	·	·	·	·
CN(C(=O)Cc1ccccc1)C(CN1CCCC1)c1ccccc1 (stereo not drawn)	0.2	·	·	·	·	·	·
N#Cc1cccc(-c2ccc([C@H]3[C@@H](CO)N4CCCCN(C(=O)Cc5ccncc5)C[C@H]34)cc2)c1	·	80.6	-1.3	·	·	·	·
N#Cc1ccc(-c2ccc([C@H]3[C@@H](CO)N4CCCCN(C(=O)Cc5ccccc5)C[C@H]34)cc2)cc1	·	79.9	-0.4	·	·	·	·
COC(=O)[C@H]1[C@H](CO)[C@H]2Cn3c(ccc(-c4ccccc4OC)c3=O)[C@@H]1N2Cc1ccccc1	·	-13.4	1.1	·	·	·	·
COC(=O)[C@@H]1[C@@H](CO)[C@@H]2Cn3c(ccc(-c4ccccc4F)c3=O)[C@H]1N2CC1CCCC1	·	+	1.9	67.5	2.0	22.3	42.1*
O=C(Cc1ccccn1)N1CCCCN2[C@H](CO)[C@H](c3ccc(-c4ccccc4)cc3)[C@H]2C1	·	41.3	-0.7	·	·	·	·
COc1ccc(-c2ccc([C@@H]3[C@@H](CO)N4CCCCN(C(=O)Cc5ccncc5)C[C@@H]34)cc2)cc1	·	51.8	-0.2	·	·	·	·
CC(=O)O[C@@H](c1nc2ccccc2c(=O)n1[C@@H]1C[C@@]2(OC1=O)c1ccccc1N1C(=O)[C@H](C)N(O)[C@@H]12)C(C)C	0.3	·	·	·	·	·	·
O=C(Cc1ccccn1)N1CCCCN2[C@H](CO)[C@@H](c3ccc(Br)cc3)[C@H]2C1	·	104.6*	1.0	-3.0	-13.5	3.8	-0.7
COc1ccc2c3c1O[C@H]1[C@@H](O)CC=C4[C@@H](C2)N(C)CC[C@]431	0.5	·	·	·	·	·	·
c1ccc(CC(c2ccccc2)N2CCCCC2)cc1 (stereo not drawn)	-1.0	·	·	·	·	·	·
